# Screening data deposited in PubChem by several laboratories.
# Shown are actives, neighbours in structure and some others; about 4.2% of the full set was active somewhere.
# KCC2 mod: KCC2 cotransporter modulators, thallium flux, primary screen, cell-based, HEK293 KCC2, FluoZin-2 fluorescence, MLSMR; Solute carrier family 12 member 5 (Homo sapiens), Q9H2X9; KCC2 cells, thallium flux FluoZin-2 fluorescence; B-score of Tl+ flux slope (higher = more flux/activation; lower = inhibition) at 10 µM; hit rate 2.2% among 190,000; AID 1456, 2008;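 active = thallium flux slope and its plate-corrected score both differing from the plate sample mean at a set confidence after two filtering rounds, in either direction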;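 also: slope of fluorescence scaled to starting intensity during 10 to 20 s after thallium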
# WT yeast gro inh: growth inhibition of WT strain, primary screen, mitochondrial fusion inhibitor project, WT and mutant strains, chemical genetic | mitochondrial fusion phenotypic screen | inhibition, % at 10 µM | hit rate 2.1% among 190,000 | AID 1362, 2008; in the data active = inhibition above about 58%; tested in S. cerevisiae
# Autophagy mod: autophagy modulators in MEF cells, primary screen, imaging, high-content, MEF GFP-LC3. MEF GFP-LC3 puncta imaging; test concentration mostly 10 µM. calls only at 10 µM (by protocol). hit rate 0.98% among 190,000. AID 463193, 2010;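 active = percentage of spot-positive cells more than 3 SD above its plate mean, without a fluorescence outlier flag or 80% toxicity; inconclusive = no clear call, values can overlap the other calls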
# Rad51 HR inh: human RAD51 strand exchange inhibitors, primary screen, biochemical, fluorescence; hRad51 DNA strand exchange, fluorescence dequenching; hit rate 0.085% among 200,000; DNA repair protein RAD51 homolog 1 (Homo sapiens), Q06609; inhibition, % at 10 µM;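 active = inhibition above 40% at the single screening dose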
#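 Test system: preformed human Rad51 ssDNA filaments; also added: Donor/quencher-labelled 47-bp dsDNA substrate; doses: 10 µM final, single point; times: 37 °C 15-min filament assembly, 30-min compound preincubation, 15-min exchange; detection: FRET fluorescence dequenching, excitation 485 nm, emission 520 nm; read-out basis: Fluorescence-based percent inhibition, control- and blank-normalised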
# Ins promoter up: insulin promoter activators in MIN6 cells, imaging, high-content screening, mouse beta cells | z-score at 5 µM | MIN6 insulin promoter-GFP reporter; stronger effect = higher value | AID 1625, 2009 | hit rate 0.3% among 190,000;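 active = z-score above 3 at 5 µM with at least 500 cells counted in the well; inconclusive = wells under 500 cells, flagged as cytotoxic or low count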
# SKKanGAS inh: S. pyogenes SKKanGAS growth inhibitors in kanamycin, primary screen, streptokinase expression inhibitor project, SKKanGAS strain, BacTiter-Glo luminescence. hit rate 1.3% among 300,000. inhibition, % at 7.5 µM. 6 h;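 active = mean replicate score, as percent of positive control median, at least 50; inconclusive = mean below 50 but one replicate at or above 50; inactive = mean and every replicate below 50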;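 also: strain carries kanamycin resistance gene driven by streptokinase promoter and grows in 40 µg/ml kanamycin; loss of luminescence reflects streptokinase promoter inhibition or plain growth inhibition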
# Numbers stand for hits; i = inactive; ? = inconclusive; nt = not tested or not shown; + = active, no number.
SMILES,KCC2 mod,WT yeast gro inh,Autophagy mod,Rad51 HR inh,Ins promoter up,SKKanGAS inh
CCN1C(=O)/C(=C/N2CCc3ccccc32)SC1=S,i,i,+,i,i,i
C/C(=N\NC(=O)CSc1nc(C)[nH]c1[N+](=O)[O-])c1ccc(F)cc1,i,nt,nt,i,i,56
Cc1c(Cl)cccc1NC(=S)NCC1COc2ccccc2O1 (stereo not drawn),i,59,i,i,i,i
CCC(=O)Nc1ccc2c(c1)C(=O)c1ccccc1C2=O,i,i,i,i,i,i
O=[N+]([O-])c1ccc(-c2nc(-c3cccs3)c(-c3cccs3)[nH]2)cc1,i,82,+,i,nt,?
CCCOc1ccc(/C=N/NC(=S)Nc2ccccc2[N+](=O)[O-])c(O)c1,i,i,i,i,?,102
O=C(CN1CCN(c2ncc(C(F)(F)F)cc2Cl)CC1)N1CCN(c2ncc(C(F)(F)F)cc2Cl)CC1,i,73,i,i,i,i
Cn1cc(CNC(=O)/C=C/c2ccc(Cl)cc2)cn1,nt,i,i,i,i,i
Cc1cccc(-c2nnc(SCc3ccccc3)o2)c1,i,65.0,i,i,i,i
Cc1cccc(OCC(O)Cn2c(=N)n(CCN3CCCCC3)c3ccccc32)c1 (stereo not drawn),nt,i,+,i,i,i
CC(C)NC(=S)NNC(=O)C12CC3CC(CC(C3)C1)C2,nt,i,i,i,nt,i
CC(=O)[C@]1(O)Cc2c(O)c3c(c(O)c2[C@@H](O[C@H]2C[C@H](N)[C@H](O)[C@H](C)O2)C1)C(=O)c1ccccc1C3=O,nt,nt,nt,i,nt,104
CC(C)CN1C(=S)SC(C)(C)C1n1oc(=O)n(-c2ccccc2)c1=O (stereo not drawn),i,i,i,i,nt,i
CN(Cc1nc(Cc2ccccc2F)no1)Cc1cccc2ncccc12,i,i,i,i,i,i
Cn1c(CNC(=O)c2ccco2)nnc1SCCOc1ccccc1,nt,nt,nt,nt,nt,i
O=C(/C=C/c1cccs1)N1CCCCC1,i,i,i,i,i,i
CC(=O)N/C(=C\c1ccccc1)C(=O)OC/C=C/c1ccccc1,nt,nt,nt,nt,nt,i
CCCN1CCN(CCNC(=O)Nc2cc(C)ccc2C)CC1,nt,nt,nt,nt,nt,i
NC(=S)N/N=C/c1ccc(-c2cc(Cl)ccc2Cl)o1,i,72,i,i,i,i
O=C(NCCSCc1c(F)cccc1Cl)Nc1ccccc1,nt,nt,nt,nt,nt,i
NC(=O)C1CCN(C(=O)CN(c2ccc3c(c2)OCCO3)S(=O)(=O)c2ccccc2)CC1,nt,nt,nt,nt,nt,i
CC(=O)c1c(C)[nH]c(C(=O)CSc2nnc(-c3ccc(Cl)cc3)n2CC2CCCO2)c1C (stereo not drawn),i,70,i,i,nt,i
Cn1cc(/C=C2\SC(=O)N(c3ccccc3)C2=O)c2ccccc21,i,i,+,i,i,i
COc1ccc(NC(=O)N2c3ccccc3CC2C)cc1OC (stereo not drawn),i,95,i,i,nt,i
Oc1cccc(/C=N/N(Cc2ccccc2)c2ccccc2)c1,i,90.2,i,i,i,?
SMILES,KCC2 mod,WT yeast gro inh,Autophagy mod,Rad51 HR inh,Ins promoter up,SKKanGAS inh
C/C(=N\Nc1ccc(Cl)c(C(=O)O)c1)c1ccc(Br)s1,nt,nt,nt,nt,nt,57.5
Cc1cc(C)cc(N2C(=O)CC(Sc3nnnn3-c3ccccc3)C2=O)c1 (stereo not drawn),i,i,i,109,i,i
CCOc1ccc(NC(=O)C/C(C)=N/NC(=O)COc2ccc(Br)cc2C)cc1,nt,nt,nt,nt,nt,i
Cc1ccccc1-n1c(-c2ccc(Br)o2)n[nH]c1=S,nt,nt,nt,nt,nt,i
COc1cc(C(=O)NNC(=O)c2ccccc2Br)ccc1OCC(=O)N1CCOCC1,nt,nt,nt,nt,nt,i
O=C(COc1ccccc1[N+](=O)[O-])N/N=C/C=C/c1ccco1,i,70.8,i,nt,i,i
COc1cccc(OC)c1C(=O)Nc1cc(C)nn1-c1nc2ccccc2[nH]1,i,i,i,i,i,51
O=C(COC(=O)CNC(=O)c1ccc(Cl)c([N+](=O)[O-])c1)NC(=O)CN1CCCC1=O,nt,nt,nt,nt,nt,i
COc1ccc(NC(=O)C/C(C)=N/NC(=O)c2ccccn2)c(OC)c1,nt,nt,nt,nt,nt,i
O=C(CC1C(=O)NCCN1Cc1c(F)cccc1Cl)NCc1ccccc1 (stereo not drawn),i,i,i,i,i,i
Clc1ccc(-c2cc3ccccc3nc2N2CCCC2)cc1,nt,70,i,i,i,69
CC12CCC(C(=O)N(NC(=O)c3ccccc3Cl)C1=O)C2(C)C (stereo not drawn),i,i,i,i,nt,i
CCOC(=O)c1c2c(n(C)c1C)C(=O)C(=O)c1ccc(Br)cc1-2,nt,nt,i,i,nt,59
COc1ccc(N2CC(C(=O)N/N=C/c3cc([N+](=O)[O-])ccc3O)CC2=O)cc1 (stereo not drawn),i,i,i,i,i,68
O=C(NCCCCNC(=O)c1ccc(Cl)s1)c1ccc(Cl)s1,i,i,i,i,nt,i
COc1ccc(-c2[nH]c(-c3ccc4c(c3)OCO4)nc2-c2ccccc2)cc1,nt,71.0,i,i,i,i
CCOC(=O)c1cnc(SC)nc1Sc1cc(Cl)ccc1Cl,i,71,i,nt,i,i
Cc1ccccc1C(=O)Nc1ccccc1N1CCN(C(=O)c2ccccc2)CC1,nt,nt,nt,nt,nt,55
CCn1c(Cn2nnc(-c3ccccc3)n2)nnc1SCC(=O)Nc1ccc(C(C)=O)cc1,i,i,i,i,4.9,i
N#CCc1ccc(OC(=O)c2ccncc2)cc1,nt,nt,nt,nt,nt,i
O=C1CN(C(=O)c2cc3ccccc3oc2=O)C(c2ccc(F)cc2)c2cc(Br)ccc2N1 (stereo not drawn),i,i,+,nt,i,i
Cc1cc(C)n(-c2nc(N(c3ccccc3)c3ccccc3)nc(-n3nc(C)cc3C)n2)n1,nt,i,i,i,?,107.7
COc1ccc(C(=O)NC(=S)NCCc2ccccc2)cc1,i,i,i,i,i,i
Cc1cccc(NC(=S)N2CCC(NC(=O)c3cccc(F)c3)CC2)c1,nt,nt,nt,nt,nt,i
COc1cc(/C=C2\SC(=S)N(NS(=O)(=O)c3ccccc3)C2=O)ccc1O,i,nt,nt,nt,i,i
